Results published in ChEMBL document CHEMBL6092204, “Synthesis of pyridyl pyrimidine hedgehog signaling pathway inhibitors and their antitumor activity in human pancreatic cancer” (Eur J Med Chem, 2024).

Experiments:
[1] = system: PANC-1; assay: Induction of apoptosis in human PANC-1 cells assessed as early apoptotic cells at 5 uM incubated for 48 hrs by Annexin V-FITC/PI staining based flow cytometry (reference value: 1.88 %); type: functional
[2] = system: BXPC-3; assay: Induction of apoptosis in human BXPC-3 cells assessed as necrotic cells at 2.5 uM incubated for 48 hrs by Annexin V-FITC/PI staining based flow cytometry (reference value: 0.71 %); type: functional
[3] = system: PANC-1; assay: Antiproliferative activity against human PANC-1 cells assessed as inhibition of cell viability incubated for 48 hrs by MTT assay; type: functional, cell-based; settings: PANC-1, 48 h
Method in brief: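 Cells in log phase were seeded at 8,000-10,000/well and allowed to adhere overnight at 37 °C, 5% CO2. Compound from DMSO stock, diluted in medium, was applied for 48 h; controls got drug-free medium, blanks held medium only. MTT (5 mg/mL stock) 4 h, formazan dissolved in DMSO, A490 read. Viability was blank-corrected against untreated cells; IC50 came from a fitted curve; three separate experiments.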

[4] = system: PANC-1; assay: Induction of apoptosis in human PANC-1 cells assessed as early apoptotic cells at 10 uM incubated for 48 hrs by Annexin V-FITC/PI staining based flow cytometry (reference value: 1.88 %); type: functional
[5] = system: BXPC-3; assay: Induction of apoptosis in human BXPC-3 cells assessed as late apoptotic cells at 5 uM incubated for 48 hrs by Annexin V-FITC/PI staining based flow cytometry (reference value: 6.72 %); type: functional
[6] = Toxicity in BALB/c nude mouse xenografted with human BxPC-3 cells assessed as inflammatory infiltration in heart at 5 to 15 mg/kg, ip qd for 21 days by H and E staining based analysis; settings: in vivo, 504 h
[7] = Inhibition of Hh signaling pathway in mouse NIH3T3 cells incubated for 48 hrs by Gli luciferase reporter assay; type: cell-based; settings: NIH3T3, 48 h
Method in brief: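 Reporter cells were seeded in 96-well plates, incubated overnight, then treated for 48 h. Lysate luciferase activity was measured with a dual-luciferase system, and firefly signal was normalised to Renilla.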

[8] = Toxicity in BALB/c nude mouse xenografted with human BxPC-3 cells assessed as cellular edema in kidneys at 5 to 15 mg/kg, ip qd for 21 days by H and E staining based analysis; settings: in vivo, 504 h
[9] = Toxicity in BALB/c nude mouse xenografted with human BxPC-3 cells assessed as necrosis in kidneys at 5 to 15 mg/kg, ip qd for 21 days by H and E staining based analysis; settings: in vivo, 504 h
[10] = system: BxPC-3; assay: Antitumor activity aginst human BxPC-3 cells xenografted in BALB/c nude mouse assessed as decrease in tumor volume at 5 mg/kg, ip qd for 21 days relative to control; parameters: scale not given: the % may be the effect or the level left; settings: time 21 day
[11] = system: BXPC-3; assay: Induction of apoptosis in human BXPC-3 cells assessed as late apoptotic cells at 2.5 uM incubated for 48 hrs by Annexin V-FITC/PI staining based flow cytometry (reference value: 6.72 %); type: functional
[12] = system: PANC-1; assay: Inhibition of Hh signaling pathway in human PANC-1 cells assessed as reduction in Gli1 level incubated for 48 hrs by Western blot analysis; type: cell-based; settings: dose 2.5-10 µM
Method in brief: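 Cells were treated in 6-well plates for 48 h, lysed by sonication in RIPA with PMSF, and quantified by BCA. 20-30 μg protein was run on 6-12% gradient SDS-PAGE and transferred to PVDF. Membranes were blocked 2 h at room temperature, probed with anti-Gli1 overnight at 4 °C and secondary 1.5 h at room temperature, then developed by ECL. Densitometry was normalised to β-actin; three separate experiments.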

[13] = system: BXPC-3; assay: Induction of apoptosis in human BXPC-3 cells assessed as necrotic cells at 5 uM incubated for 48 hrs by Annexin V-FITC/PI staining based flow cytometry (reference value: 0.71 %); type: functional
[14] = system: PANC-1; assay: Induction of apoptosis in human PANC-1 cells assessed as early apoptotic cells at 2.5 uM incubated for 48 hrs by Annexin V-FITC/PI staining based flow cytometry (reference value: 1.88 %); type: functional
[15] = system: PANC-1; assay: Induction of apoptosis in human PANC-1 cells assessed as late apoptotic cells at 10 uM incubated for 48 hrs by Annexin V-FITC/PI staining based flow cytometry (reference value: 2.74 %); type: functional
[16] = Toxicity in BALB/c nude mouse xenografted with human BxPC-3 cells assessed as tissue fibrosis in lung at 5 to 15 mg/kg, ip qd for 21 days by H and E staining based analysis; settings: in vivo, 504 h
[17] = system: PANC-1; assay: Induction of apoptosis in human PANC-1 cells assessed as late apoptotic cells at 8 uM incubated for 48 hrs by Annexin V-FITC/PI staining based flow cytometry (reference value: 2.74 %); type: functional
[18] = Toxicity in BALB/c nude mouse xenografted with human BxPC-3 cells assessed as tissue fibrosis in heart at 5 to 15 mg/kg, ip qd for 21 days by H and E staining based analysis; settings: in vivo, 504 h
[19] = Toxicity in BALB/c nude mouse xenografted with human BxPC-3 cells assessed as necrosis in spleen at 5 to 15 mg/kg, ip qd for 21 days by H and E staining based analysis; settings: in vivo, 504 h
[20] = system: PANC-1; assay: Induction of apoptosis in human PANC-1 cells assessed as viable cells at 8 uM incubated for 48 hrs by Annexin V-FITC/PI staining based flow cytometry (reference value: 93.2 %); type: functional; settings: read-out: Activity
[21] = Toxicity in BALB/c nude mouse xenografted with human BxPC-3 cells assessed as necrosis in liver at 5 to 15 mg/kg, ip qd for 21 days by H and E staining based analysis; settings: in vivo, 504 h
[22] = system: PANC-1; assay: Induction of apoptosis in human PANC-1 cells assessed as early apoptotic cells at 8 uM incubated for 48 hrs by Annexin V-FITC/PI staining based flow cytometry (reference value: 1.88 %); type: functional
[23] = system: PANC-1; assay: Induction of apoptosis in human PANC-1 cells assessed as late apoptotic cells at 5 uM incubated for 48 hrs by Annexin V-FITC/PI staining based flow cytometry (reference value: 2.74 %); type: functional
[24] = system: PANC-1; assay: Induction of cell cycle arrest in human PANC-1 cells assessed as accumulation at G1 phase at 10 uM incubated for 48 hrs by PI/RNase staining based flow cytometry (reference value: 82.0 %); type: functional
[25] = system: BXPC-3; assay: Induction of apoptosis in human BXPC-3 cells assessed as viable cells at 5 uM incubated for 48 hrs by Annexin V-FITC/PI staining based flow cytometry (reference value: 91.5 %); type: functional; settings: read-out: Activity
[26] = system: BXPC-3; assay: Induction of cell cycle arrest in human BXPC-3 cells assessed as accumulation at G2 phase at 10 uM incubated for 48 hrs by PI/RNase staining based flow cytometry (reference value: 8.15 %); type: functional
[27] = Toxicity in BALB/c nude mouse xenografted with human BxPC-3 cells assessed as inflammatory infiltration in lung at 5 to 15 mg/kg, ip qd for 21 days by H and E staining based analysis; settings: in vivo, 504 h

Question: Which results are given for `CN(C)Cc1ccc(NC(=O)c2ccc(Nc3nccc(-c4cccnc4)n3)cc2)cc1`?
Answer: Activity [1]: 3.29%; Activity [2]: 1.37%; IC50 [3]: 4200 nM; Activity [4]: 4.09%; Activity [5]: 10.8%; Activity [6]: Non-toxic; IC50 [7]: 2.7 nM; Activity [8]: Non-toxic; Activity [9]: Non-toxic; Activity [10]: 73%; Activity [11]: 8.06%; inhibition [12]: Dose-dependent-effect; Activity [13]: 1.02%; Activity [14]: 1.97%; Activity [15]: 22.3%; Activity [16]: Non-toxic; Activity [17]: 8.97%; Activity [18]: Non-toxic; Activity [19]: Non-toxic; viability at 8 µM [20]: 85.9%; Activity [21]: Non-toxic; Activity [22]: 2.97%; Activity [23]: 7.03%; Activity [24]: 72.7%; viability at 5 µM [25]: 85.5%; Activity [26]: 2.98%; Activity [27]: Non-toxic
